In ChEMBL document CHEMBL4513216, “Probing the Open Global Health Chemical Diversity Library for Multistage-Active Starting Points for Next-Generation Antimalarials” (ACS Infect Dis, 2020):

Experiment: Toxicity liver stage against HepG2, at 10uM
Format: cell-based
Design: test concentration 10 uM, cell line HepG2-A16-CD81EGFP
Settings: human, HepG2-A16-CD81EGFP cells; read-out: INHIBITION
Method in brief: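 Uninfected HepG2-A16-CD81EGFP cells, 3 × 10^3 per well, 1536-well, plated on prespotted compound at 10 μM final, parasite-free screening media added to match infected plates; puromycin 10 μM positive, DMSO 0.5% negative; run in parallel with 48 h PbLuc assay at 37 °C, 5% CO2; viability by CellTiter-Glo luminescence, normalized to controls.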

Structure (SMILES) | cytotoxicity at 10 µM [%]
CC(=O)N1C[C@@H](F)[C@@H](OCc2nc3cc(C)c(C)cc3[nH]2)C1 | 1.77
COCCOc1ncccc1-c1noc([C@@H]2CCCN2C2CCC2)n1 | -7.68
COc1ccc(CN2C[C@H](O)C[C@H]2c2nc(-c3ccccc3)no2)cc1 | 0.223
Cc1cc(C(=O)Nc2n[nH]c(C3CC3)n2)c2c(C)noc2n1 | -1.86
CCn1cnc2c(cnn2-c2cccc(C)c2C)c1=O | -17.9
CCOCc1nn(C)c2c1CN(C(=O)c1ccno1)CC2 | 8.61
COCCNC(=O)Cn1c(-c2cccc(F)c2)nc(C)c(CCO)c1=O | -2.37
CC(=O)Nc1nc(-c2ccc(C)c(C)c2)c[nH]1 | -19.3
O=c1cc(-c2ccc(F)cc2)nc2n1CCCCC2 | -1.91
Cn1ccc2c(C(=O)N3CCC(C(N)=O)CC3)cccc21 | 2.92
Cc1cnc2n(c1=O)CC(C(=O)Nc1cccc3cccnc13)CS2 (configuration not stated) | -19.6
CC(C)NC(=O)c1ccc2c(c1)nc1n2CCN(c2ccccc2)C1 | -3.99
CCn1nnc2c1C(COC)CN(C(=O)Cc1cccs1)C2 (configuration not stated) | -15.5
Cc1noc([C@H]2CC[C@@H]3[C@@H](CCN3S(C)(=O)=O)O2)n1 | -19.3
CC(C(=O)O)n1nc(C(F)(F)F)c(Cl)c1C1CC1 (configuration not stated) | 2.01
CC1(C(=O)N2CCOCC2)CN(CC2CCOCC2)CCO1 (configuration not stated) | 4.14
Cc1cc2ccncc2n1CC1(O)CCN(C(=O)c2ccncc2)CC1 | 7.53
CN1C[C@@H](C(=O)NCC(F)(F)F)[C@@]2(CCc3ccccc3C(=O)N2)C1 | 6.22
Cc1csc2c(C3CCCN(C(=O)Cn4cncn4)C3)nc(C)n12 (configuration not stated) | 5.27
CCCn1nccc1-c1nccnc1CC1CCN(C(C)=O)C1 (configuration not stated) | 1.34
CSCC[C@@H]1CN2CCC[C@H]2CN1Cc1coc2ccc(Cl)cc2c1=O | 0.11
COc1ncc(CN2CCCC(c3[nH]ncc3S(C)(=O)=O)C2)cn1 (configuration not stated) | 7.24
COCCOCCSc1nnc(Cc2ccccc2F)o1 | 14.5

Structure (SMILES) | cytotoxicity at 10 µM [%]
CCN(CCO)Cc1ccc(Br)c2cccnc12 | 1.95
Cc1nccn1-c1ccc(NS(=O)(=O)c2cccnc2)cn1 | -4.73
CCn1ccnc1CN1CCCN(C(=O)C2(C#N)CCCCC2)CC1 | 3.75
O=c1[nH]c(=O)n(CC(O)c2ccccc2Cl)cc1Cl (configuration not stated) | 9.71
c1ccc(CCN2CCC(OCC3CCCCO3)CC2)nc1 (configuration not stated) | -4.9
COC(=O)CNC(=O)CCc1cc(Br)cs1 | 0.624
CCCC(=O)NC1CCCN(c2nc3ccccc3cc2CO)C1 (configuration not stated) | -44.5
CN(CC(=O)N1CCCC(n2ccnc2)C1)c1cnccn1 (configuration not stated) | 1.41
Cc1nnc(C(C)N2CCN(Cc3noc(C(C)(C)C)n3)CC2)o1 (configuration not stated) | -13.3
CC1CN(C)CCN1C(=O)c1cccn1Cc1cccs1 (configuration not stated) | -14.1
Cc1ccc(S(=O)(=O)N(C)CC(C)O)c(F)c1 (configuration not stated) | -11.4
Cc1ccc(C(NC(=O)CN2CCc3c(ncn3C)C2)C2CC2)cc1 (configuration not stated) | -2.43
CCc1ncnc(N2CCOCC2CCO)c1F (configuration not stated) | -2.56
Cc1ccc(N2CCCN(C(=O)CCCn3ccnc3C)CC2)nn1 | -3.83
CCn1cnnc1CNC(=O)N(C)Cc1ccccc1OC | -7.32
O=C(NCC(=O)N1CCCC1Cc1cccc(F)c1)C1CCCC1 (configuration not stated) | -18
Cn1cc(C(=O)NCCC(=O)N2CCCCC2)c(-c2cccnc2)n1 | -5.93
CC(CS(C)(=O)=O)N(C(=O)Nc1ccc(F)cc1F)C1CC1 (configuration not stated) | 4.08
CCOc1ncccc1NC(=O)c1ccc(C(C)=O)s1 | 2.99
O=C(Nc1ccccc1OC1CCOC1)c1ccon1 (configuration not stated) | -0.238
COCCCn1ccc(NC(=O)NCCCNc2ccccc2)n1 | 4.97
Cn1nnc2c1CCN(C(C(=O)N1CCCCC1)c1ccccc1)C2 (configuration not stated) | -2.56
CC(O)CN1CCC(CN(C)CCC(=O)NC2CCCC2)CC1 (configuration not stated) | -0.663

Structure (SMILES) | cytotoxicity at 10 µM [%]
CC(=O)N(Cc1noc(C)n1)C1CCN(CC(=O)N(C)C2CC2)C1 (configuration not stated) | -4.69
CC(C)c1nsc(N2CCOCC2)n1 | -11
CCOCCN1CCN(c2ccc(CN(C)C)cn2)CC1 | -4.11
Cc1cc(CN(C)C(=O)C2CC(c3cccc(F)c3)=NO2)no1 (configuration not stated) | 5.91
Cc1nn(C)c2ncc(CN3CCN(c4ncccn4)CC3)cc12 | -0.234
COCCn1cc(NCc2cn(C)nc2-c2ccncc2)cn1 | 2.03
Nc1nccnc1C(=O)N1CCN(CCOc2ccccc2)CC1 | 12.8
c1cnn(CCNCCCOc2ccc3c(c2)OCO3)c1 | 7.61
Clc1ccccc1-c1nnc(CSCCN2CCOCC2)o1 | 0.728
CC(C)NC(=O)CN(C1CC1)C(C)C1CC1 (configuration not stated) | -1.6
Cc1noc(CNc2c(N3CCCC3)cccc2N2CCCC2)n1 | 0.184
CCCNC(=O)c1ccc(-c2ccco2)[nH]c1=O | -5.68
Cn1cc(CCCNC(=O)NC2CCN(c3ccccc3)C2=O)cn1 (configuration not stated) | 6.75
O=C(Cc1cn2ccsc2n1)N(Cc1ccco1)CC1CCCO1 (configuration not stated) | 7.07
c1ccc2[nH]c(C3CCN(Cc4nnc(C5CC5)o4)CC3)nc2c1 | 0.152
COc1ccc(-c2nc(CNC(C)Cn3cccn3)cs2)cc1 (configuration not stated) | 4.27
O=C(NCc1nc[nH]n1)c1cc(COc2cccc(F)c2)[nH]n1 | -4.99
O=C(c1ccc[nH]1)N1CCc2ccc(S(=O)(=O)N3CCOCC3)cc2C1 | 3.99
CCn1cc(CN2CCC(CN3CCCCC3)CC2)cc1C#N | -5.77
Cc1nc(C)c(-c2nnc(SCC(=O)O)n2C(C)c2ccccc2)o1 (configuration not stated) | 4.64
c1ccc(N2CCCC(c3nc(-c4cccnn4)no3)C2)nc1 (configuration not stated) | -3.42
CCc1cc(N2C[C@H](C3CC3)[C@@H](N)C2)nc(N2CCOCC2)n1 | -1.47
Cc1nc(CCN)cc(N2CCC(O)(c3ccccc3)C2)n1 (configuration not stated) | 2.03

Structure (SMILES) | cytotoxicity at 10 µM [%]
CN1C(=O)C2(CCCN(C(=O)c3cccnc3O)C2)c2ccccc21 (configuration not stated) | -5.21
CCCc1nncn1-c1cc(OC)ccc1OC | 7.93
CN(C)C(C(=O)N1CCN(S(N)(=O)=O)CC1)c1ccccc1F (configuration not stated) | 0.199
Cc1cc(C)n(CC2(CNC(=O)C(c3ccccc3C)N(C)C)CC2)n1 (configuration not stated) | 1.79
O=C(CN1CCOC1=O)N1CCc2nnc(-c3ccccc3)n2CC1 | -16.2
CN1CC2(CCN(C(=O)c3ccc4nccnc4c3)CC2)CC1=O | -1.7
CC(C)[C@H]1CN(Cc2ccncc2)C[C@@H]1NC(=O)C1(C#N)CCOCC1 | -4.81
CCc1ncc(C(=O)N2CCN(Cc3ncccc3C)CC2)cn1 | -4.68
COc1cc(CN2CCN(CC3CC3)[C@@H]3CS(=O)(=O)C[C@@H]32)cc(OC)c1 | 1.41
COc1nc2ccccc2cc1CN1CCC(CNS(C)(=O)=O)C1 (configuration not stated) | -2.7
CC(C)n1cnnc1CCNCc1cn(CCC(N)=O)c2ccccc12 | -3.81
CS(=O)(=O)N(Cc1ccon1)c1ccc2c(c1)OCO2 | 1.06
CCC(NS(C)(=O)=O)c1ccccc1C (configuration not stated) | -43.2
CCNc1ncc(C(=O)N2Cc3nc(C)[nH]c(=O)c3C2)cn1 | -2.19
C/C(=C\c1ccco1)CN(C)C(C)Cc1ccccn1 (configuration not stated) | 1.89
Cc1ccccc1CS(=O)(=O)NCCCN1CCCCC1 | 19.4
Cc1nc(-c2ccccc2C)n(CC(=O)NC2CCCC2)n1 | 5.48
COc1c(CNCc2ccc3c(c2)OCCO3)c(C(C)C)nn1C | -3.42
CCN(CC1CCOC1)C(=O)c1cc(F)ccc1N1CCN(C)CC1 (configuration not stated) | -7.68
Cc1cccc(NS(=O)(=O)c2cc3c(c(C(=O)O)c2)OCCO3)c1 | -3.44
CC(C)n1ncc2cc(NC(=O)N3CCC(C(N)=O)C3)cnc21 (configuration not stated) | -1.85
O=C(CC1CCCO1)N1CCCN(c2cccnn2)CC1 (configuration not stated) | -7.72
Cc1cccc(OCCNC(=O)CN2CCCC2c2noc(C)n2)c1 (configuration not stated) | -8.6

Structure (SMILES) | cytotoxicity at 10 µM [%]
Cc1cc(CN2CCN(C(=O)NC(C)c3cccnc3)CC2)no1 (configuration not stated) | -11.8
CCc1nc(C2CCCN2C(=O)c2cc3c(s2)CCC3)no1 (configuration not stated) | -5.86
Cc1nc2n(n1)CC(NCC(=O)Nc1cc(C)on1)CC2 (configuration not stated) | -12.8
O=C(CCc1nc(-c2ccccn2)no1)N1CCCC1c1ccsc1 (configuration not stated) | -14.6
c1ccc(-n2ccc(CN3CCOC(Cn4cncn4)C3)n2)cc1 (configuration not stated) | 0.561
CC(NC(=O)NCCCc1n[nH]c(N)c1C#N)c1ccc(Cl)cc1 (configuration not stated) | -12.5
CCC(O)CN1CCN(C(=O)c2cccn2Cc2cccnc2)CC1 (configuration not stated) | -14.1
Cc1cn2nc(N3CCN(Cc4cc(C)on4)CC3)sc2n1 | -12.1
c1cnnc(N2CCCC2CNc2cnc3ccccc3n2)c1 (configuration not stated) | 1.53
O=C(NCCCn1nc2ccccn2c1=O)Nc1ccccc1Cl | -22.3
COc1ccc(C(=O)N2CCCCC2c2nccs2)c(OC)c1 (configuration not stated) | -10.7
CC(C)Oc1ncccc1CNC(=O)c1cnccn1 | -10.2
COc1ccc(Cl)cc1C(=O)N1CCCC(n2nc(C)nc2C)C1 (configuration not stated) | -4.53
COc1ccc(C2CCCN2C(=O)c2csc(NC(C)=O)n2)cc1 (configuration not stated) | -5.82
Cn1cc(CN2CCc3c(COCC4CC4)cncc3C2)cn1 | -6.33
Cn1cc(CN2CCc3onc(COc4cccnc4)c3C2)cn1 | 4.78
CC(C)N1CCO[C@H]2CN(C(=O)Cc3ccsc3)C[C@H]21 | 11.4
O=C(c1cocn1)N1C[C@@H]2CN(CC3CC3)CCO[C@@H]2C1 | -2.29
O=C(NC[C@]12COC[C@H]1CN(Cc1nccs1)C2)c1ccsc1 | 4.09
O=C(Nc1ccccc1)[C@H]1C[C@H]2CN(C(=O)Nc3ccccc3)C[C@@H]1O2 | 2.4
